Experimental findings from ChEMBL document CHEMBL2429825, “Structure-activity studies of divin: an inhibitor of bacterial cell division” (ACS Med Chem Lett, 2013) are described below.

Converted amounts (≈) assume the structure as drawn. The source made the active and inactive calls.

What is called MIC is the smallest concentration in the dilution series that meets the test's criterion for growth inhibition. Higher therefore signals a less susceptible organism. For orientation: kinetic solubility means the concentration staying in solution when a stock, usually in DMSO, is diluted into the medium.

The test system of data set [1] is Escherichia coli. Put plainly: Antimicrobial activity against tolc-defecient Escherichia coli BW25113 after 17 hrs by two-fold serial dilution technique. It counts as functional. The following applies: BW25113, 17 h. An outline of the steps:
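MIC by serial dilution following a CLSI protocol. E. coli BW25113 ΔtolC was grown in M8 medium.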

The subject of data set [2] is Caulobacter vibrioides. Put plainly: Antimicrobial activity against Caulobacter crescentus CB15N after 17 hrs by two-fold serial dilution technique. The class given is functional.
Data set [3] has as its system Caulobacter vibrioides. In words: Antimicrobial activity against Caulobacter crescentus CB15N assessed as cell division arrest after the initiation of midcell constriction at MIC after 17 hrs by phase contrast microscopy. The class given is functional, organism-based. The gist of the method:
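C. crescentus CB15N cells were incubated with compound for 17 h, then imaged to score cell-division phenotype at the midcell constriction stage.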

Data set [4] in a line: Solubility of the compound by light scattering fluorescence spectrophotometry. The class given is physicochemical. The gist of the method: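 Solubility was measured in M8 medium containing 2% DMSO by a light-scattering assay.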
In data set [5] the test system is Vibrio cholerae. Put plainly: Antimicrobial activity against clinical isolates of Vibrio cholerae by serial dilution technique. It counts as functional.
Data set [6] relates to Klebsiella aerogenes. Put plainly: Antimicrobial activity against clinical isolates of Enterobacter aerogenes by serial dilution technique. The class given is functional. The gist of the method: (§1)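 Clinical pathogenic isolates were tested for growth inhibition in M8 medium.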
For data set [7], the system named is Salmonella typhimurium. Put plainly: Antimicrobial activity against clinical isolates of Salmonella typhimurium by serial dilution technique. The class given is functional, Salmonella enterica subsp. enterica serovar Typhimurium. Conditions: Salmonella enterica. An outline of the steps:
as §1

The test system of data set [8] is Shigella boydii. Put plainly: Antimicrobial activity against clinical isolates of Shigella boydii by serial dilution technique. The class given is functional. An outline of the steps: as §1
Data set [9] has as its system Acinetobacter baumannii. Put plainly: Antimicrobial activity against clinical isolates of Acinetobacter baumannii by serial dilution technique. It counts as functional. The gist of the method: as §1
Data set [10] concerns Klebsiella pneumoniae. Put plainly: Antimicrobial activity against clinical isolates of Klebsiella pneumoniae by serial dilution technique. The class given is functional. An outline of the steps: as §1
In data set [11] the test system is Morganella morganii. In words: Antimicrobial activity against clinical isolates of Morganella morganii by serial dilution technique. The class given is functional. The gist of the method: as §1
Data set [12] has as its system Caulobacter vibrioides. Put plainly: Bacteristatic activity against Caulobacter crescentus CB15N assessed as inhibition of cell growth at 2.5 to 20 uM by plate reader analysis. It counts as functional, organism-based.

Regarding `Cc1nc2ccccc2n1CCC(=O)NNCc1c(O)ccc2ccccc12`, the minimum inhibitory concentration (MIC) in [1] stood at 50 µM (≈ 18.7 µg/mL); in [2] it was 40 µM (≈ 15 µg/mL).
In the case of `Cc1nc2ccccc2n1CCC(=O)N/N=C/c1c(O)ccc2cc(O)ccc12`, the MIC came out at 12.5 µM (≈ 4.86 µg/mL) in [1] and 5 µM (≈ 1.94 µg/mL) in [2].
`Cc1nc2ccccc2n1CCC(=O)N/N=C/c1ccc(O)c2ccccc12`: the MIC in data set [1] was above 50 µM; in data set [2], above 20 µM.
For `Cc1nc2ccccc2n1CCC(=O)N/N=C/c1c(O)ccc2ccccc12`, the result in [3] was Active. The MIC turned out to be 12.5 µM (≈ 4.66 µg/mL) in data set [1]; 5 µM (≈ 1.86 µg/mL) in data set [2]; 6 µM (≈ 2.23 µg/mL) in data set [5]; 50 µM (≈ 18.6 µg/mL) in data set [6]; 50 µM (≈ 18.6 µg/mL) in data set [7]; 50 µM (≈ 18.6 µg/mL) in data set [8]. For the same molecule, the minimal inhibitory concentration (MIC) in data set [9] was 50 µM (≈ 18.6 µg/mL); in [10], above 50 µM; in data set [11], above 50 µM. The kinetic solubility in [4] was determined as 20 µM (≈ 7.45 µg/mL).
Turning to `Cc1nccn1CCC(=O)N/N=C/c1c(O)ccc2ccccc12`, in data set [3], the outcome was Active. The MIC in data set [1] was determined as 12.5 µM (≈ 4.03 µg/mL); in data set [2] it was 7.5 µM (≈ 2.42 µg/mL). Further, in data set [4], the solubility (kinetic) came out at 10 µM (≈ 3.22 µg/mL).
As for `Cc1nc2ccccc2n1CCC(=O)N/N=C/c1cccc2ccccc12`, the figures for the MIC in [1] and in data set [2] were 50 µM (≈ 17.8 µg/mL) and above 20 µM, respectively.
On the same counts, the results for `COc1ccc2ccccc2c1/C=N/NC(=O)CCn1c(C)nc2ccccc21` are above 50 µM and above 20 µM.
In the case of `Cc1nc2cnccc2n1CCC(=O)N/N=C/c1c(O)ccc2ccccc12`, the result in data set [3] was Active. Moreover, the MIC in data set [1] amounted to 12.5 µM (≈ 4.67 µg/mL); in data set [2], 5 µM (≈ 1.87 µg/mL). The kinetic solubility in data set [4] was determined as 90 µM (≈ 33.6 µg/mL).
`Cc1nc2ccncc2n1CCC(=O)N/N=C/c1c(O)ccc2ccccc12`: the figures for the MIC in data set [1] and in data set [2] were 25 µM (≈ 9.34 µg/mL) and 10 µM (≈ 3.73 µg/mL), respectively.
In the case of `[N-]=[N+]=NCc1nc2ccccc2n1CCC(=O)N/N=C/c1c(O)ccc2ccccc12`, the result in data set [3] was Active. In addition, the MIC was 12.5 µM (≈ 5.17 µg/mL) in data set [1] and 5 µM (≈ 2.07 µg/mL) in [2]. The same molecule had a solubility (kinetic) in [4] of 20 µM (≈ 8.27 µg/mL).
Consider `Cc1nc2cc(Cl)ccc2n1CCC(=O)N/N=C/c1c(O)ccc2ccccc12`, for which the outcome in [3] and in [12] was Active. The minimal inhibitory concentration (MIC) amounted to 7.5 µM (≈ 3.05 µg/mL) in data set [1] and 5 µM (≈ 2.03 µg/mL) in data set [2]. Moreover, the solubility (kinetic) in [4] was found to be 210 µM (≈ 85.4 µg/mL).
For the molecule `CN(C)Cc1nc2ccccc2n1CCC(=O)N/N=C/c1c(O)ccc2ccccc12`, the MIC in data set [1] was 12.5 µM (≈ 5.19 µg/mL); in [2] it was 5 µM (≈ 2.08 µg/mL). The same molecule came in with a kinetic solubility in [4] of 90 µM (≈ 37.4 µg/mL).
For the molecule `O=C(CCn1cnc2ccccc21)N/N=C/c1c(O)ccc2ccccc12`, in [3], the result was Active. Besides, the MIC in data set [1] stood at 12.5 µM (≈ 4.48 µg/mL); in data set [2], 7.5 µM (≈ 2.69 µg/mL). In data set [4], this molecule came in with a kinetic solubility of 30 µM (≈ 10.8 µg/mL).
Regarding `O=C(CCn1c(C(F)(F)F)nc2ccccc21)N/N=C/c1c(O)ccc2ccccc12`, the MIC is above 50 µM in [1] and 7.5 µM (≈ 3.2 µg/mL) in data set [2]. The same molecule returned a solubility (kinetic) in data set [4] of 30 µM (≈ 12.8 µg/mL).
Regarding `CC(=O)Oc1ccc2ccccc2c1/C=N/N(C(C)=O)C(=O)CCn1c(C)nc2ccccc21`, the MIC in data set [1] is 50 µM (≈ 22.8 µg/mL); in [2], above 40 µM.
`Cc1nc2cc(Cl)c(Cl)cc2n1CCC(=O)N/N=C/c1c(O)ccc2ccccc12`: the outcome in [3] and in [12] was Active. In addition, the minimal inhibitory concentration (MIC) was 6.3 µM (≈ 2.78 µg/mL) in [1]; 3.8 µM (≈ 1.68 µg/mL) in data set [2]; 3 µM (≈ 1.32 µg/mL) in [5]; 12 µM (≈ 5.3 µg/mL) in data set [6]; 25 µM (≈ 11 µg/mL) in data set [7]; 25 µM (≈ 11 µg/mL) in data set [8]. Also, the minimum inhibitory concentration (MIC) in [9] is 50 µM (≈ 22.1 µg/mL); in data set [10], 50 µM (≈ 22.1 µg/mL); in data set [11], above 50 µM. Also, in data set [4], the kinetic solubility was determined as 90 µM (≈ 39.7 µg/mL).
As for `Cc1nc2ccccc2n1CCC(=O)N/N=C/c1ccc(F)c2ccccc12`, the MIC in data set [1] is above 50 µM; in data set [2] it was above 20 µM.
For `C/C(=N\NC(=O)CCn1c(C)nc2ccccc21)c1c(O)ccc2ccccc12` the same measures were above 50 µM and above 20 µM.
As for `C=CCOc1ccc2ccccc2c1/C=N/NC(=O)CCn1c(C)nc2ccccc21`, the minimal inhibitory concentration (MIC) in [1] was above 50 µM; in data set [2], above 20 µM.
On the same counts, the results for `Cc1nc2ccccc2n1CCC(=O)N/N=C/c1ccccc1F` are above 50 µM and above 20 µM.
For `Cc1nc2ccccc2n1CCC(=O)N/N=C/c1ccccc1O` the same measures were 50 µM (≈ 16.1 µg/mL) and 15 µM (≈ 4.84 µg/mL).
For `Cc1nc2ccccc2n1CCC(=O)N/N=C/c1ccc(N(C)C)c2ccccc12` the same measures were above 50 µM and above 20 µM.
Turning to `Cc1nc2ccccc2n1CC(=O)N/N=C/c1c(O)ccc2ccccc12`, the values for the MIC in data set [1] and in data set [2] were 25 µM (≈ 8.96 µg/mL) and 5 µM (≈ 1.79 µg/mL), respectively. The same molecule yielded a solubility (kinetic) in data set [4] of 20 µM (≈ 7.17 µg/mL).
`COc1ccc2ccccc2c1/C=N/NC(=O)CCn1c(C(F)(F)F)nc2ccccc21`: the minimum inhibitory concentration (MIC) was above 50 µM in data set [1] and above 20 µM in data set [2].
Regarding `Cc1nc2ccccc2n1CCCC(=O)N/N=C/c1c(O)ccc2ccccc12`, the result in data set [3] was Active. Moreover, the figures for the MIC in data set [1] and in data set [2] were 10 µM (≈ 3.86 µg/mL) and 5 µM (≈ 1.93 µg/mL), respectively. Also, the kinetic solubility in data set [4] was determined as 120 µM (≈ 46.4 µg/mL).
